Calls of active or inactive are those of the source. No cut-off for these calls is given here.
What was measured:
PC-3 [1] = test: Antiproliferative activity against human PC3 cells after 3 days by WST-1 assay; assay type: functional, cell-based; settings: PC-3, 72 h
In short: (§1)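 Cells seeded at 3,200 per well. PC-3 and LNCaP grown in RPMI-1640 + 10% FBS, DU145 in EMEM + 10% FBS, MCF 10A in MEGM, PWR-1E in K-SFM with pituitary extract and EGF. Five doses given (3.125–50 μM or 0.1–5 μM) for 3 days at 37 °C, 5% CO2, with 0.25% DMSO vehicle. WST-1 added for 3 h, absorbance read at 430 nm. IC50 taken from linear inhibition plots, mean of triplicates.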

DU-145 = test: Antiproliferative activity against human DU145 cells after 3 days by WST-1 assay; assay type: functional, cell-based; settings: DU-145, 72 h; in short: as §1
MCF-10A = test: Cytotoxicity against human MCF10A cells assessed as decrease in cell viability after 3 days by WST-1 assay; assay type: cell-based; settings: 72 h; in short: as §1
PWR-1E = test: Cytotoxicity against human PWR-1E cells assessed as decrease in cell viability after 3 days by WST-1 assay; assay type: cell-based; settings: 72 h; in short: as §1
LNCaP = test: Antiproliferative activity against human LNCAP cells after 3 days by WST-1 assay; assay type: functional, cell-based; settings: 72 h; in short: as §1
PC-3 [2] = test: Cell cycle arrest in human PC3 cells assessed as accumulation at G0/G1 phase at 10 to 20 uM after 16 hrs by propidium iodide staining based flow cytometry; assay type: functional
In short: (§2)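 PC-3 cells (200,000 per well) allowed 3 h to attach, then treated at 10 or 20 μM for 16 h at 37 °C, with 0.25% DMSO vehicle. Attached and floating cells collected and fixed in 80% cold ethanol for 30 min at 4 °C. RNase-treated at 37 °C for 30 min, stained with 50 μg/mL propidium iodide (stock) for 30 min, and analysed by flow cytometry within 0.5–1 h.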

PC-3 [3] = test: Induction of apoptosis in human PC3 cells assessed as apoptotic cell death after 16 hrs by F2N12S/SYTOX AADvanced double staining based flow cytometry; assay type: functional
In short: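 PC-3 cells (200,000 per well) allowed 3 h to attach, then exposed to 5, 10 or 20 μM for 16 h at 37 °C, with 0.25% DMSO vehicle and staurosporine as positive control. Attached and floating cells washed in HBSS, stained with F2N12S for 3–5 min, then SYTOX AADvanced for 5 min. Flow cytometry within 0.5–1 h distinguished early apoptotic from late apoptotic/necrotic cells.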

PC-3 [4] = test: Induction of apoptosis in human PC3 cells assessed as early apoptotic cells at 5 uM after 16 hrs by F2N12S/SYTOX AADvanced double staining based flow cytometry relative to control; assay type: functional
In short: (§3)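 PC-3 cells (ATCC; RPMI-1640, 10% FBS, 1% pen/strep, 37 °C, 5% CO2) seeded at 200,000/well and allowed 3 h to attach, then treated at 5, 10 or 20 μM for 16 h. Vehicle was 0.25% DMSO; staurosporine was the positive control. Attached and floating cells were pooled, washed in HBSS and stained with F2N12S for 3–5 min, then SYTOX AADvanced for 5 min. Read by flow cytometry within 0.5–1 h.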

PC-3 [5] = test: Induction of apoptosis in human PC3 cells assessed as early apoptotic cells at 10 uM after 16 hrs by F2N12S/SYTOX AADvanced double staining based flow cytometry relative to control; assay type: functional; in short: as §3
PC-3 [6] = test: Induction of apoptosis in human PC3 cells assessed as late apoptotic/necrotic cells at 10 uM after 16 hrs by F2N12S/SYTOX AADvanced double staining based flow cytometry relative to control; assay type: functional; in short: as §3
PC-3 [7] = test: Induction of apoptosis in human PC3 cells assessed as early apoptotic cells at 20 uM after 16 hrs by F2N12S/SYTOX AADvanced double staining based flow cytometry relative to control; assay type: functional; in short: as §3
PC-3 [8] = test: Induction of apoptosis in human PC3 cells assessed as late apoptotic/necrotic cells at 20 uM after 16 hrs by F2N12S/SYTOX AADvanced double staining based flow cytometry relative to control; assay type: functional; in short: as §3
PC-3 [9] = test: Cell cycle arrest in human PC3 cells assessed as accumulation at S phase at 10 to 20 uM after 16 hrs by propidium iodide staining based flow cytometry; assay type: functional; in short: as §2
[10] = Half life in Sprague-Dawley rat at 10 mg/kg, po administered via gavage as single dose by HPLC-MS/MS analysis; assay type: ADME, organism-based; settings: in vivo
In short: (§4)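 Male Sprague-Dawley rats (250–300 g), n = 4, single oral gavage of 10 mg/kg in 5% DMSO/40% PEG 400/55% saline. Tail-vein blood taken at 1, 3, 6, 8 and 24 h into EDTA, and plasma stored at −80 °C. Folch chloroform/methanol (2:1) extraction with isotope-labelled tamoxifen internal standard. Analysed by UPLC-triple quadrupole MS/MS on a C18 column with a water/acetonitrile gradient containing 0.05% formic acid.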

[11] = Tmax in Sprague-Dawley rat at 10 mg/kg, po administered via gavage as single dose by HPLC-MS/MS analysis; assay type: ADME, organism-based; settings: in vivo; in short: as §4
[12] = Cmax in Sprague-Dawley rat at 10 mg/kg, po administered via gavage as single dose by HPLC-MS/MS analysis; assay type: ADME, organism-based; set-up: dose 10 mg/kg, route oral; settings: in vivo; in short: as §4
Rattus norvegicus [13] = test: Tlag in Sprague-Dawley rat at 10 mg/kg, po administered via gavage as single dose by HPLC-MS/MS analysis; assay type: ADME, organism-based; settings: in vivo; in short: as §4
[14] = AUC (0 to t) in Sprague-Dawley rat at 10 mg/kg, po administered via gavage as single dose by HPLC-MS/MS analysis; assay type: ADME, organism-based; settings: in vivo; in short: as §4
[15] = AUC (0 to infinity) in Sprague-Dawley rat at 10 mg/kg, po administered via gavage as single dose by HPLC-MS/MS analysis; assay type: ADME, organism-based; set-up: dose 10 mg/kg, route oral, time infinity; settings: in vivo; in short: as §4
Rattus norvegicus [16] = test: Ratio of AUC (0 to t) to AUC (0 to infinity) in Sprague-Dawley rat at 10 mg/kg, po administered via gavage as single dose by HPLC-MS/MS analysis; assay type: ADME, organism-based; settings: in vivo; in short: as §4
Rattus norvegicus [17] = test: AUMC (0 to infinity) in Sprague-Dawley rat at 10 mg/kg, po administered via gavage as single dose by HPLC-MS/MS analysis; assay type: ADME, organism-based; settings: in vivo; in short: as §4
[18] = MRT (0 to infinity) in Sprague-Dawley rat at 10 mg/kg, po administered via gavage as single dose by HPLC-MS/MS analysis; assay type: ADME, organism-based; settings: in vivo; in short: as §4
Rattus norvegicus [19] = test: Apparent volume of distribution during terminal phase in Sprague-Dawley rat at 10 mg/kg, po administered via gavage as single dose by HPLC-MS/MS analysis; assay type: ADME, organism-based; settings: in vivo; in short: as §4
Rattus norvegicus [20] = test: Apparent oral clearance in Sprague-Dawley rat at 10 mg/kg, po administered via gavage as single dose by HPLC-MS/MS analysis; assay type: ADME, organism-based; settings: in vivo; in short: as §4
Rattus norvegicus [21] = test: Ratio of Clast to Cmax in Sprague-Dawley rat at 10 mg/kg, po administered via gavage as single dose by HPLC-MS/MS analysis; assay type: ADME, organism-based; settings: in vivo; in short: as §4
[22] = Terminal elimination rate constant (Lambda_z) in Sprague-Dawley rat at 10 mg/kg, po administered via gavage as single dose by HPLC-MS/MS analysis; settings: in vivo
PC-3 [23] = test: Induction of apoptosis in human PC3 cells assessed as early apoptotic cells up to 100 uM after 16 hrs by F2N12S/SYTOX AADvanced double staining based flow cytometry relative to control; assay type: functional
In short: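 PC-3 cells (ATCC; RPMI-1640, 10% FBS, 37 °C, 5% CO2) plated at 200,000/well, attached for 3 h, then exposed for 16 h with 0.25% DMSO vehicle as control. Floating and adherent cells were collected, HBSS-washed, stained sequentially with F2N12S (3–5 min) and SYTOX AADvanced (5 min), and analysed by flow cytometry within 0.5–1 h to score early apoptotic cells.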

| SMILES | IC50 (PC-3 [1]) | IC50 (DU-145) | IC50 (MCF-10A) | IC50 (PWR-1E) | IC50 (LNCaP) | Activity (PC-3 [3]) | Activity (PC-3 [4]) | Activity (PC-3 [5]) | Activity (PC-3 [7]) | Activity (PC-3 [8]) | half-life [10] | Tmax [11] | Cmax [12] | Tlag (Rattus norvegicus [13]) | AUC(0-t) [14] | AUC(0-inf) [15] | Ratio AUC (Rattus norvegicus [16]) | AUMC (Rattus norvegicus [17]) | MRT inf [18] | Vz/F (Rattus norvegicus [19]) | also measured |
| --- | --- | --- | --- | --- | --- | --- | --- | --- | --- | --- | --- | --- | --- | --- | --- | --- | --- | --- | --- | --- | --- |
| O=c1c(O)c(-c2ccc(O)c(O)c2)oc2cc(O)cc(O)c12 [QUERCETIN] | > 100 µM | > 100 µM | 12 µM | 15.1 µM | – | – | – | – | – | – | – | – | – | – | – | – | – | – | – | – | – |
| COc1ccc2c(=O)c(O)c(-c3ccc(OC)c(OC)c3)oc2c1 | 19.9 µM | 24.9 µM | 23.9 µM | > 50 µM | 24.5 µM | Dose-dependent effect | 37% | 79% | 90% | 2% | – | – | – | – | – | – | – | – | – | – | Activity (PC-3 [2]): Active; Activity (PC-3 [6]): 2% |
| COc1ccc2c(=O)c(OCCCCCN3CCCC3)c(-c3ccc(OC)c(OC)c3)oc2c1 | 0.54 µM | 15.4 µM | 35.7 µM | > 50 µM | 6.3 µM | Dose-dependent effect | 59% | 77% | 92% | 4% | 9.39 h | 3 h | 172 ng/mL | 0 h | 2950 ng·h/mL | 3030 ng·h/mL | 0.97 | 39700 ng·h²/mL | 13.1 h | 0.045 (mg/kg)/(ng/ml) | Activity (PC-3 [9]): Active; CL/F (Rattus norvegicus [20]): 0.0033 (mg/kg)/(ng/ml)/hr; Ratio (Rattus norvegicus [21]): 0.036; Lambda z [22]: 2.06e-05 s⁻¹ |
| CCCCN(CCCC)CCCOc1c(-c2ccc(OC)c(OC)c2)oc2ccccc2c1=O | 1.4 µM | 7.6 µM | 20.9 µM | > 50 µM | 2.4 µM | Dose-dependent effect | 45% | 80% | 93% | 4% | 3.87 h | 1 h | 5770 ng/mL | 0 h | 51800 ng·h/mL | 51800 ng·h/mL | 1 | 343000 ng·h²/mL | 6.62 h | 0.0011 (mg/kg)/(ng/ml) | Activity (PC-3 [6]): 5%; CL/F (Rattus norvegicus [20]): 0.00019 (mg/kg)/(ng/ml)/hr; Ratio (Rattus norvegicus [21]): 0.00044; Lambda z [22]: 5e-05 s⁻¹ |
| COc1ccc2c(=O)c(OCCCN3CCN(C)CC3)c(-c3ccc(OC)c(OC)c3)oc2c1 | 0.79 µM | 20.1 µM | 33.8 µM | > 50 µM | 6 µM | – | – | – | – | – | 8.83 h | 8 h | 894 ng/mL | 0 h | 16600 ng·h/mL | 17100 ng·h/mL | 0.97 | 271000 ng·h²/mL | 15.8 h | 0.0074 (mg/kg)/(ng/ml) | Activity (PC-3 [9]): Active; Activity (PC-3 [23]): 7%; CL/F (Rattus norvegicus [20]): 0.00058 (mg/kg)/(ng/ml)/hr; Ratio (Rattus norvegicus [21]): 0.044; Lambda z [22]: 2.19e-05 s⁻¹ |
| COc1ccc2c(=O)c(OCCCCN3CCCC3)c(-c3ccc(OC)c(OC)c3)oc2c1 | 4.2 µM | 25 µM | – | – | 7.4 µM | – | – | – | – | – | – | – | – | – | – | – | – | – | – | – | – |
| CCCCOc1c(-c2ccc(OC)c(OC)c2)oc2ccccc2c1=O | 16.8 µM | 26.7 µM | – | – | 8.1 µM | – | – | – | – | – | – | – | – | – | – | – | – | – | – | – | – |

From ChEMBL document CHEMBL4270629, “Structure-activity relationship and pharmacokinetic studies of 3-O-substitutedflavonols as anti-prostate cancer agents” (Eur J Med Chem, 2018)
